Screening results (PubChem)
This is a sample that favours compounds with a hit; in the whole collection about 1.3% have one here.
MLL AF4-AF9 inh: MLL-AF4/AF9 protein interaction inhibition. AlphaScreen, biotin-AF4 peptide binding to FLAG-AF9. AID 651704. P42568. inhibition, % at 10 µM. hit rate 0.47% among 350,000;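 active = every replicate reaching a set inhibition limit, whatever the replicate mean, cut at about 25% in these data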
S100A4 inh HTS: blocks human S100A4 binding to myosin IIA peptide. S100A4/TAMRA-MyoIIA peptide fluorescence polarization. hit rate 0.14% among 360,000. inhibition, % at 10.7 µM;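 active = mean inhibition of at least 70% across replicates, with every replicate also reaching that level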
Target sequence (P26447 whole entry, looked up): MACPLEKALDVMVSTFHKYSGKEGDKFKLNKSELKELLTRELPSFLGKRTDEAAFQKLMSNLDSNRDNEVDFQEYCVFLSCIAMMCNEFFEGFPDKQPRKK
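assay system = human S100A4 monomer with TAMRA-labelled myosin IIA peptide | also added = labelled myosin peptide probe, 5 nM | incubation = 5 min between mix addition and reading | control set = DMSO and TFP controls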
RAD52 anneal inh: blocks human RAD52 DNA annealing; P43351; recombinant RAD52 DNA annealing, FRET fluorescence; inhibition, % at 18.7 µM; hit rate 0.46% among 360,000;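 active = every replicate showing at least 50% inhibition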
Target sequence (P43351 whole entry, looked up): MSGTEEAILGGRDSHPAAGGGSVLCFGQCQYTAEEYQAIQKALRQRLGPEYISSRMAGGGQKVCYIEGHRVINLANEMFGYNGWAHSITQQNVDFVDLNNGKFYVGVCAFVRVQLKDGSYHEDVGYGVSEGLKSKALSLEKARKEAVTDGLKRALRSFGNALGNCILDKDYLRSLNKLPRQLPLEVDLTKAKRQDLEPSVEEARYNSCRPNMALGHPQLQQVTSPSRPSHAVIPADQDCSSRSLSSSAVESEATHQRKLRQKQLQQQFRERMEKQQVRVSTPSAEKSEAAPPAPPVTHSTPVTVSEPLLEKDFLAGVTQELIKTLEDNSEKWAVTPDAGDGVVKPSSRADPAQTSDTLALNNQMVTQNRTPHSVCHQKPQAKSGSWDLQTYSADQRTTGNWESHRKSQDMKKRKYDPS
RAD54 inh: inhibitors of human RAD54 branch migration; Q92698; RAD54 Holliday junction branch migration, FAM/BHQ fluorescence; inhibition, % at 10.4 µM; hit rate 0.14% among 360,000; AID 602329;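 active = mean normalized replicate activity at least 40 and at least half of replicates scoring 40 or more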;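 note: inhibitors cause a drop in the FAM fluorescence signal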
INS-1E GSIS act: primary screen for activators of insulin secretion dependent on glucose, INS-1E cells, GLuc reporter luminescence | INS-1E GLuc reporter insulin secretion, 2-3 h | hit rate 0.61% among 370,000 | activation, % at 16.6 µM;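 active = lowest replicate activation of at least 40%, so every replicate reaches that level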
A number is an active result; ! = not active in a repeat.

Screening CN1c2ccc(C3=CCCCC3)cc2[C@@H]2[C@@H](CCN2C(=O)C2CCC2)[C@@H]1CO returned MLL AF4-AF9 inh 28, S100A4 inh HTS inactive, RAD52 anneal inh inactive and INS-1E GSIS act inactive.
COCCCNc1nc(N)c([N+](=O)[O-])c(Nc2cc(OC)ccc2OC)n1 was read as MLL AF4-AF9 inh inactive, S100A4 inh HTS inactive, RAD52 anneal inh inactive, RAD54 inh inactive and INS-1E GSIS act inactive.
Screening C[C@H](CO)N1C[C@H](C)[C@H](CN(C)Cc2ccc3c(c2)OCO3)Oc2ccc(NC(=O)CCCCCC(=O)Nc3ccccc3N)cc2CC1=O returned MLL AF4-AF9 inh inactive, S100A4 inh HTS inactive, RAD52 anneal inh inactive, RAD54 inh inactive and INS-1E GSIS act inactive.
CN(C)C=NC(=O)c1ccc(N2CCN(c3ncc(C(F)(F)F)cc3Cl)CC2)cc1 was read as RAD54 inh inactive and INS-1E GSIS act 72.
`CC(OC(=O)CCN1C(=O)C2CC=CCC2C1=O)C(=O)Nc1cccc(Cl)c1` (centres undefined) gave MLL AF4-AF9 inh inactive, S100A4 inh HTS inactive, RAD52 anneal inh inactive and INS-1E GSIS act 63.
Screening C[C@H]1CN([C@@H](C)CO)C(=O)Cc2cc(NC(=O)Nc3cccc4ccccc34)ccc2O[C@@H]1CN(C)S(=O)(=O)c1cccs1 returned RAD54 inh inactive and INS-1E GSIS act inactive.
`COc1cccc(-c2ccc3c(c2)[C@H]2[C@H](CCN2C(=O)Nc2ccccc2OC)[C@@H](CO)N3C)c1` gave MLL AF4-AF9 inh inactive, S100A4 inh HTS inactive, RAD52 anneal inh inactive, RAD54 inh inactive and INS-1E GSIS act inactive.
`Cc1ccc(-c2ccccc2[C@H]2[C@@H](C#N)N(c3ncc(-c4ccccc4)s3)[C@H]2CO)cc1` gave MLL AF4-AF9 inh inactive, S100A4 inh HTS inactive, RAD52 anneal inh inactive and INS-1E GSIS act inactive.
CCCNC(=O)N1CC2(C1)CN(Cc1cccc(F)c1)[C@H](CO)c1[nH]c3cc(OC)ccc3c12 was read as MLL AF4-AF9 inh inactive and INS-1E GSIS act inactive.
Fc1cccc(CN2C[C@@H]3N[C@H](C2)[C@@H]3c2ccc(-c3cccc(F)c3)cc2)c1 was read as MLL AF4-AF9 inh inactive, S100A4 inh HTS inactive, RAD52 anneal inh 86 and INS-1E GSIS act active.
N#Cc1ccc(-c2ccc(C3[C@@H]4CN(Cc5ccccc5F)C[C@H]3N4)cc2)cc1 (some centres undefined) was read as MLL AF4-AF9 inh inactive, S100A4 inh HTS inactive, RAD52 anneal inh 84! and INS-1E GSIS act inactive.
Screening Cn1cc(CNC(=O)c2cc(-c3ccccc3)nc3ccc(Br)cc23)cn1 returned INS-1E GSIS act inactive.
Cc1ccc(S(=O)(=O)NC(CC(=O)N2CCOCC2)c2ccco2)cc1 (centres undefined) was read as RAD54 inh inactive and INS-1E GSIS act inactive.
COCC(=O)N1CC(=O)N2[C@H](CO)[C@H](c3ccc(C#CC(C)C)cc3)[C@H]2C1 was read as MLL AF4-AF9 inh inactive, S100A4 inh HTS inactive, RAD52 anneal inh inactive and INS-1E GSIS act inactive.
COc1ccc(-c2ccc3c(c2)[C@H]2[C@H](CCN2C(=O)NC2CCCC2)[C@H](CO)N3C)cc1 was read as MLL AF4-AF9 inh 26, S100A4 inh HTS inactive, RAD52 anneal inh inactive and INS-1E GSIS act inactive.
Screening Cc1cccn2c(=O)c3cc(C(=O)NCC4CCCO4)c(=N)n(CC4CCCO4)c3nc12 (centres undefined) returned MLL AF4-AF9 inh inactive, S100A4 inh HTS inactive, RAD52 anneal inh inactive, RAD54 inh inactive and INS-1E GSIS act inactive.
COc1ccc(CN(C)C[C@@H]2Oc3ccc(NC(=O)Cc4ccccc4)cc3CC(=O)N([C@@H](C)CO)C[C@H]2C)cc1 was read as MLL AF4-AF9 inh inactive, S100A4 inh HTS 83.6, RAD52 anneal inh inactive and INS-1E GSIS act inactive.
CC(=O)c1cccc(NC(=O)CCC(=O)Oc2ccc(C)cc2)c1 was read as MLL AF4-AF9 inh inactive, S100A4 inh HTS inactive, RAD52 anneal inh inactive, RAD54 inh inactive and INS-1E GSIS act 222.4.
`COc1cc(CN2[C@@H]3CNC[C@H]2C3c2ccc(-c3cccnc3)cc2)cc(OC)c1` (some centres undefined) gave MLL AF4-AF9 inh inactive, S100A4 inh HTS inactive, RAD52 anneal inh inactive and INS-1E GSIS act inactive.
Screening CN1OC[C@@H]2CN(Cc3ccccc3)[C@H](c3ccc(N4CCCCC4)cc3)C[C@@H]21 returned MLL AF4-AF9 inh 28, S100A4 inh HTS inactive, RAD52 anneal inh inactive, RAD54 inh inactive and INS-1E GSIS act inactive.
Screening CO[C@@H]1CN(C)C(=O)c2cc(NC(C)=O)ccc2OC[C@H](C)N(Cc2cncnc2)C[C@H]1C returned MLL AF4-AF9 inh inactive, S100A4 inh HTS 76, RAD52 anneal inh inactive and INS-1E GSIS act inactive.
O=C(c1ccc(NC2=NC3CS(=O)(=O)CC3S2)cc1)N1CCN(c2ccccc2F)CC1 (centres undefined) was read as MLL AF4-AF9 inh 48, S100A4 inh HTS inactive, RAD52 anneal inh inactive, RAD54 inh inactive and INS-1E GSIS act inactive.
`CCOc1ccc(Cl)cc1/C=N/NC(=O)c1ccccc1` gave MLL AF4-AF9 inh inactive, S100A4 inh HTS inactive, RAD52 anneal inh inactive and INS-1E GSIS act inactive.
For C[C@@H]1CN([C@@H](C)CO)C(=O)c2cc(/C=C/c3ccccc3)cnc2O[C@H]1CN(C)S(=O)(=O)c1cccs1 the results were MLL AF4-AF9 inh inactive, S100A4 inh HTS 94.4, RAD52 anneal inh inactive, RAD54 inh inactive and INS-1E GSIS act inactive.
O=C1Nc2ccccc2N(C(=O)c2ccc3ccccc3c2)C1c1nc2ccccc2[nH]1 (centres undefined) was read as MLL AF4-AF9 inh inactive, S100A4 inh HTS inactive, RAD52 anneal inh inactive and INS-1E GSIS act 120.9.
Cc1ccc(-n2nc3c(c2NC(=O)C2CC2)CS(=O)(=O)C3)cc1 was read as MLL AF4-AF9 inh inactive, S100A4 inh HTS inactive, RAD52 anneal inh inactive, RAD54 inh inactive and INS-1E GSIS act 57.
`COCC#Cc1ccc2c(c1)O[C@H](CN(C)S(=O)(=O)c1ccc(C)cc1)[C@H](C)CN([C@@H](C)CO)S2(=O)=O` gave MLL AF4-AF9 inh inactive, S100A4 inh HTS inactive, RAD52 anneal inh inactive, RAD54 inh inactive and INS-1E GSIS act inactive.
C[C@@H]1CCCCO[C@H](CN(C)Cc2ccc(C(=O)O)cc2)[C@H](C)CN([C@@H](C)CO)C(=O)c2cc(NC(=O)Nc3ccc(F)cc3)ccc2O1 was read as MLL AF4-AF9 inh inactive, S100A4 inh HTS inactive, RAD52 anneal inh inactive, RAD54 inh inactive and INS-1E GSIS act inactive.
For COCC(=O)N1C[C@@H]2[C@H](c3ccccc31)[C@@H](CO)N2C(=O)C1CCOCC1 the results were RAD54 inh inactive and INS-1E GSIS act inactive.
For CN1C(=O)NC(c2ccccc2[N+](=O)[O-])C2=C1CCCC2=O (centres undefined) the results were MLL AF4-AF9 inh inactive, S100A4 inh HTS 117, RAD52 anneal inh inactive, RAD54 inh inactive and INS-1E GSIS act inactive.
